Tested on: Fibroblast
Experiment: Multiplex assay against human fibroblast
Format: toxicity, cell-based
How it was run: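 At seeding, live cells were stained with Hoechst33342, BioTracker Green Microtubule Cytoskeleton Dye, MitoTracker Red and Annexin V Alexa Fluor 680. After compound addition they were imaged on a CQ1 microscope at 37°C and 5% CO2, and CellPathfinder machine-learning gating sorted them into Hoechst high-intensity objects or normal cells, with normal cells further split into healthy, pyknosed or fragmented nuclei and pyknosed cells into mitotic or apoptotic. Tubulin, mitochondrial-mass and membrane-permeability phenotypes are given as per cents of cells with healthy nuclei.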

[1] = 12 h, 1 µM, compound concentration 1 uM, replicate 1
[2] = 12 h, 1 µM, compound concentration 1 uM, replicate 2
[3] = 12 h, 10 µM, compound concentration 10 uM, replicate 1
[4] = 12 h, 10 µM, compound concentration 10 uM, replicate 2
[5] = 24 h, 1 µM, compound concentration 1 uM, replicate 1
[6] = 24 h, 1 µM, compound concentration 1 uM, replicate 2
[7] = 24 h, 10 µM, compound concentration 10 uM, replicate 1
[8] = 24 h, 10 µM, compound concentration 10 uM, replicate 2
[9] = 48 h, 1 µM, compound concentration 1 uM, replicate 1
[10] = 48 h, 1 µM, compound concentration 1 uM, replicate 2
[11] = 48 h, 10 µM, compound concentration 10 uM, replicate 1
[12] = 48 h, 10 µM, compound concentration 10 uM, replicate 2

## O=C(Nc1ccc(Cl)cc1)Nc1cccc(-c2cccc(N3CCCC3)n2)c1
[1]
  Population Apoptotic (%): 45%
  Population Fragmented Nuclei (%): 32%
  Population Healthy Nuclei (%): 41%
  Population Hoechst High Intensity Objects (%): 18%
  Population Membrane Permeable-Phenotype (%): 43%
  Population Mitochondria Different-Phenotype (%): 5%
  Population Mitotic Cells (%): 54%
  Population Normal (%): 81%
  Population Pyknosed Nuclei (%): 26%
  Population Tubulin-Different-Phenotype (%): 35%
  Total Cell Count: 110
[2]
  Population Apoptotic (%): 25%
  Population Fragmented Nuclei (%): 17%
  Population Healthy Nuclei (%): 76%
  Population Hoechst High Intensity Objects (%): 7%
  Population Membrane Permeable-Phenotype (%): 10%
  Population Mitochondria Different-Phenotype (%): 8%
  Population Mitotic Cells (%): 75%
  Population Normal (%): 92%
  Population Pyknosed Nuclei (%): 6%
  Population Tubulin-Different-Phenotype (%): 12%
  Total Cell Count: 83
[3]
  Population Apoptotic (%): 66%
  Population Fragmented Nuclei (%): 21%
  Population Healthy Nuclei (%): 23%
  Population Hoechst High Intensity Objects (%): 35%
  Population Membrane Permeable-Phenotype (%): 40%
  Population Mitochondria Different-Phenotype (%): 0%
  Population Mitotic Cells (%): 34%
  Population Normal (%): 64%
  Population Pyknosed Nuclei (%): 54%
  Population Tubulin-Different-Phenotype (%): 54%
  Total Cell Count: 142
[4]
  Population Apoptotic (%): 72%
  Population Fragmented Nuclei (%): 3%
  Population Healthy Nuclei (%): 78%
  Population Hoechst High Intensity Objects (%): 7%
  Population Membrane Permeable-Phenotype (%): 69%
  Population Mitochondria Different-Phenotype (%): 7%
  Population Mitotic Cells (%): 27%
  Population Normal (%): 92%
  Population Pyknosed Nuclei (%): 17%
  Population Tubulin-Different-Phenotype (%): 74%
  Total Cell Count: 69
[5]
  Population Apoptotic (%): 50%
  Population Fragmented Nuclei (%): 31%
  Population Healthy Nuclei (%): 52%
  Population Hoechst High Intensity Objects (%): 13%
  Population Membrane Permeable-Phenotype (%): 23%
  Population Mitochondria Different-Phenotype (%): 0%
  Population Mitotic Cells (%): 50%
  Population Normal (%): 86%
  Population Pyknosed Nuclei (%): 15%
  Population Tubulin-Different-Phenotype (%): 42%
  Total Cell Count: 103
[6]
  Population Apoptotic (%): 20%
  Population Fragmented Nuclei (%): 18%
  Population Healthy Nuclei (%): 75%
  Population Hoechst High Intensity Objects (%): 6%
  Population Membrane Permeable-Phenotype (%): 7%
  Population Mitochondria Different-Phenotype (%): 3%
  Population Mitotic Cells (%): 80%
  Population Normal (%): 93%
  Population Pyknosed Nuclei (%): 6%
  Population Tubulin-Different-Phenotype (%): 12%
  Total Cell Count: 94
[7]
  Population Apoptotic (%): 91%
  Population Fragmented Nuclei (%): 17%
  Population Healthy Nuclei (%): 24%
  Population Hoechst High Intensity Objects (%): 31%
  Population Membrane Permeable-Phenotype (%): 45%
  Population Mitochondria Different-Phenotype (%): 33%
  Population Mitotic Cells (%): 8%
  Population Normal (%): 68%
  Population Pyknosed Nuclei (%): 58%
  Population Tubulin-Different-Phenotype (%): 50%
  Total Cell Count: 145
[8]
  Population Apoptotic (%): 72%
  Population Fragmented Nuclei (%): 13%
  Population Healthy Nuclei (%): 54%
  Population Hoechst High Intensity Objects (%): 25%
  Population Membrane Permeable-Phenotype (%): 46%
  Population Mitochondria Different-Phenotype (%): 15%
  Population Mitotic Cells (%): 27%
  Population Normal (%): 74%
  Population Pyknosed Nuclei (%): 31%
  Population Tubulin-Different-Phenotype (%): 46%
  Total Cell Count: 81
[9]
  Population Apoptotic (%): 55%
  Population Fragmented Nuclei (%): 40%
  Population Healthy Nuclei (%): 51%
  Population Hoechst High Intensity Objects (%): 14%
  Population Membrane Permeable-Phenotype (%): 33%
  Population Mitochondria Different-Phenotype (%): 1%
  Population Mitotic Cells (%): 44%
  Population Normal (%): 85%
  Population Pyknosed Nuclei (%): 7%
  Population Tubulin-Different-Phenotype (%): 28%
  Total Cell Count: 135
[10]
  Population Apoptotic (%): 0%
  Population Fragmented Nuclei (%): 28%
  Population Healthy Nuclei (%): 70%
  Population Hoechst High Intensity Objects (%): 12%
  Population Membrane Permeable-Phenotype (%): 22%
  Population Mitotic Cells (%): 100%
  Population Normal (%): 87%
  Population Pyknosed Nuclei (%): 1%
  Population Tubulin-Different-Phenotype (%): 34%
  Total Cell Count: 107
[11]
  Population Apoptotic (%): 94%
  Population Fragmented Nuclei (%): 19%
  Population Healthy Nuclei (%): 17%
  Population Hoechst High Intensity Objects (%): 45%
  Population Membrane Permeable-Phenotype (%): 35%
  Population Mitochondria Different-Phenotype (%): 28%
  Population Mitotic Cells (%): 5%
  Population Normal (%): 54%
  Population Pyknosed Nuclei (%): 63%
  Population Tubulin-Different-Phenotype (%): 50%
  Total Cell Count: 151
[12]
  Population Apoptotic (%): 95%
  Population Fragmented Nuclei (%): 16%
  Population Healthy Nuclei (%): 9%
  Population Hoechst High Intensity Objects (%): 63%
  Population Membrane Permeable-Phenotype (%): 27%
  Population Mitochondria Different-Phenotype (%): 18%
  Population Mitotic Cells (%): 4%
  Population Normal (%): 36%
  Population Pyknosed Nuclei (%): 73%
  Population Tubulin-Different-Phenotype (%): 36%
  Total Cell Count: 325
